Compound activity from PubChem.
Most compounds without a hit are left out; they make up all but 2.4% or so of the library.
Myeloid diff MLP: promotes myeloid progenitor differentiation. calls only at 10 µM. 360,000 compounds, 1% hits. ER-HoxA9 myeloid progenitors, lysozyme-GFP differentiation, flow cytometry. AID 624256;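 active = normalized GFP-positive differentiation at or above the plate's own cutoff, the solvent-only control mean plus 3 SD; inconclusive = no clear call, values can overlap the other calls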;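 also: cells exposed to compound for four days before flow analysis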
MIN6 prolif: induces beta-cell replication in MIN6 cells. MIN6 cells proliferation, ATPlite luminescence, 48 h; cells starved in 0.2% serum; 100% = growth in 10% serum. proliferation, % at 10 µM. 330,000 compounds, 0.29% hits. AID 2380;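 active = compounds whose signal lies at least 3.5 SD above the mean of all wells on their plate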
SENP1 FRET inh: SENP1 (human) catalytic domain inhibition; Q9P0U3; recombinant SENP1 catalytic domain, CyPet-SUMO1-YPet FRET cleavage; inhibition, % at 10 µM; 360,000 compounds, 0.21% hits;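 active = inhibition at least 30% at 10 µM, raw YFP signal under a set limit, fluorescence ratio 0.5 to 1.5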
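Compound: 10 µM single point, 0.5% DMSO; Test system: hSENP1 catalytic domain, recombinant; Timing: 50 min reaction at room temperature; Technique: FRET, CFP and YFP emission; Control set: no-enzyme wells low, DMSO-plus-enzyme wells high control.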
MT1-MMP act inh: inhibitors of human MT1-MMP activation; P50281; HT1080 RFP-PRO-GFP cells, GFP/RFP ratio fluorescence, overnight; percent of plate control window, DMSO zero; GFP/RFP ratio change, % at 20 µM; 360,000 compounds, 0.061% hits; AID 651647;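 active = GFP/RFP ratio change of at least 30% with cell ATP level not reduced by more than half and red fluorescence within 50% of control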
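Material: RFP-PRO-GFP reporter HT1080 cells. Dosing: single-point 20 µM compound, 1% DMSO. Controls: DMSO and RFP-L50D-GFP cell wells. Timing: cells overnight before dosing, compound overnight, 37 °C, 5% CO2. Measure: GFP/RFP fluorescence ratio.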
DAGLB inhibitor: diacylglycerol lipase beta (human) inhibition. Q8NCG7. HEK293T DAGLB membrane lysate, EnzChek fluorogenic substrate. inhibition, % at 5.17 µM. 340,000 compounds, 0.059% hits; in the data active = inhibition above about 34%
Target sequence (Q8NCG7 whole entry, looked up): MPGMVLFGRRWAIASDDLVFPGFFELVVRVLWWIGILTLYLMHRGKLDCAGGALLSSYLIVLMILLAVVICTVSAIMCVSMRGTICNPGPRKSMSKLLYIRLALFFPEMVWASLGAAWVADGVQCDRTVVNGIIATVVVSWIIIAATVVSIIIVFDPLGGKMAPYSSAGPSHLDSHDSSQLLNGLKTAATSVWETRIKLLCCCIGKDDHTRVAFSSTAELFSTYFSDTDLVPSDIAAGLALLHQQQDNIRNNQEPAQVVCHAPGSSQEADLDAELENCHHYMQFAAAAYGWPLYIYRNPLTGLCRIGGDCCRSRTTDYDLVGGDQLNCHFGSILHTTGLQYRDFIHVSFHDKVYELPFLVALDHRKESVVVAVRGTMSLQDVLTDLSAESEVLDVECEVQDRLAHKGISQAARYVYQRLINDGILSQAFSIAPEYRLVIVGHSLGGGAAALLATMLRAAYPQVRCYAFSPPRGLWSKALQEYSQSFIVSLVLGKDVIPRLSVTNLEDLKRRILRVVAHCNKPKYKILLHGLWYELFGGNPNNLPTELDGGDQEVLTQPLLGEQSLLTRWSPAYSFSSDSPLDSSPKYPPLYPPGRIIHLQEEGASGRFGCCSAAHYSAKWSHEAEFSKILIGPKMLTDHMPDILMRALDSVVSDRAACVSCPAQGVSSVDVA
NRP1-CendR mod: modulators of CendR peptide binding to human neuropilin-1; O14786; FAM-RPARPAR peptide binding to NRP-1, fluorescence polarization; inhibition, % at 25 µM; 360,000 compounds, 0.85% hits; AID 602438;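 active = inhibition or corrected inhibition above about 18%, plus a signal ratio from 0.5 to 1.5, limit read from the data, passing the limit was not always enough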
Hits are given with their value; 0 = inactive; ? = inconclusive; - = not tested or not shown; + = active, no number.

SMILES | Myeloid diff MLP | MIN6 prolif | SENP1 FRET inh | MT1-MMP act inh | DAGLB inhibitor | NRP1-CendR mod
CCCC(=O)N1CCC1(C)C(=O)Nc1cccc(OC(C)C)c1 (stereo unspecified) | 0 | - | 0 | 0 | - | 0
CCc1ccccc1NC(=O)CN1CCN(C(=O)C2CCN(C(=O)/C=C/c3ccccc3)CC2)CC1 | 0 | 0 | 0 | 0 | 0 | 0
CC(C)c1ccc(CN(C(=O)c2cccs2)C2CCS(=O)(=O)C2)cc1 (stereo unspecified) | 0 | 0 | 0 | 0 | 0 | 18
CN1CCCC1CCNC1C2CC3CC(C2)CC1C3 (stereo unspecified) | 0 | 0 | 0 | 0 | 0 | 0
O=C(NCCS(=O)(=O)N1CCN(c2ccccc2F)CC1)c1cc(=O)c2ccccc2o1 | 0 | 0 | 0 | 0 | 0 | 0
Cc1ccc(NCCN(C)C)c2c(=O)c3cc(O)ccc3sc12 | ? | - | 37 | 0 | 0 | 0
CC[C@]12c3[nH]c4cc(-c5ccco5)ccc4c3CCN1C(=O)[C@@H](CC(=O)NCCC1=CCCCC1)C[C@@H]2C(=O)N1CCN(C(=O)c2ccco2)CC1 | 0 | - | 0 | 0 | 0 | 0
COc1ccc(C)cc1S(=O)(=O)Nc1cc2c3c(c1)C(C)C(=O)N3CCC2 (stereo unspecified) | 0 | 0 | 0 | 0 | 0 | 23
CCOC(=O)CSc1nnc(-c2ccco2)n1-c1ccc(C)cc1 | 0 | 0 | 0 | 0 | 0 | 0
CCCN1C(=O)/C(=C/c2c(NCCCOC(C)C)nc3c(C)cccn3c2=O)SC1=S | + | 0 | 0 | 0 | 0 | 0
CCOC(=O)c1c(C)[nH]c(C)c1C(=O)COC(=O)/C=C/c1ccc(OC(F)F)cc1 | + | 0 | 0 | 0 | 0 | 0
O=C(CN1CCN(S(=O)(=O)c2ccccc2)CC1)Nc1ccccc1C(=O)NC1CC1 | 0 | 0 | 0 | 0 | 0 | 0
COc1ccccc1N1CCN(C(=O)Cn2nc3n(C)c4ccccc4n3c(=O)c2=O)CC1 | - | 0 | - | - | - | -
O=C1/C(=C\c2cccnc2)SC(=S)N1c1ccc(F)cc1 | + | 0 | 0 | 0 | 0 | 0
O=C(NCc1cccc(C(F)(F)F)c1)C1CC(c2ccccc2C(F)(F)F)=NO1 (stereo unspecified) | 0 | 0 | 0 | 0 | 0 | 0
COc1ccccc1OCc1ccc(C(=O)NN)o1 | + | 0 | 0 | 0 | 0 | 0
CC(C)Cc1ccc(C(C)C(=O)Nc2cccnc2)cc1 (stereo unspecified) | 0 | 0 | 0 | 0 | 0 | 0
Cn1ccc2c(-c3ccc(F)cc3)cc3c(c21)C1CCC3C1 (stereo unspecified) | 0 | - | 0 | 0 | - | 0
O=c1oc2c3c4c(cc2s1)CCCN4CCC3 | 0 | 0 | 0 | 0 | 0 | 35.5
O=C(O)C1CCN(c2ccccc2[N+](=O)[O-])CC1 | 0 | 0 | 0 | 0 | 0 | 0
Cn1c(=O)c2c(nc(CN3CCc4ccccc4C3)n2Cc2cccc(Cl)c2)n(C)c1=O | + | 0 | 0 | 0 | 0 | 0
CC(=O)NC(c1ccc(F)c(F)c1)c1nc(-c2cccc(F)c2)cs1 (stereo unspecified) | 0 | - | 0 | 0 | - | 0
COc1ccc(S(=O)(=O)N2CCCCC2)cc1NC(=O)c1c(F)cccc1Cl | 0 | 0 | 0 | 0 | 0 | 26
O=C(CCNC(=O)c1ccc([N+](=O)[O-])cc1)NCCc1ccccc1 | 0 | 0 | 0 | 0 | 0 | 0
CCC(=O)N1N=C(c2cccs2)CC1c1ccco1 (stereo unspecified) | 0 | 0 | 0 | 0 | 0 | 40
SMILES | Myeloid diff MLP | MIN6 prolif | SENP1 FRET inh | MT1-MMP act inh | DAGLB inhibitor | NRP1-CendR mod
COc1ccc(S(=O)(=O)N2CCN(Cc3cccc([N+](=O)[O-])c3)CC2)cc1 | 0 | 0 | 0 | 0 | 0 | 20.4
O=C(O)c1ccc(C(=O)Nc2cccc3ccccc23)c(C(=O)O)c1 | 0 | 0 | 0 | 0 | 0 | 25
CC(C)CNC(=O)c1cccc(NC(=O)c2ccccc2-c2ccccc2C(=O)O)c1 | 0 | 0 | 0 | 0 | 0 | 0
Cc1cc(Cl)ccc1OCC(=O)NNC(=O)C1CCCO1 (stereo unspecified) | 0 | 0 | 0 | 0 | 0 | 25
CC(=O)c1ccc(S(=O)(=O)N2CCN(CC(=O)Nc3ccccc3C(=O)NC3CC3)CC2)cc1 | 0 | 0 | 0 | 0 | 0 | 17
COc1ccc(OC)c(/C=C2\NC(=O)NC2=O)c1 | 0 | 0 | 0 | 0 | 0 | 0
O=C1/C(=N\S(=O)(=O)c2cccs2)C([n+]2ccccc2)=C([O-])c2ccccc21 | 0 | 0 | 0 | 0 | 0 | 0
N#C/C(=C\c1ccc(N2CCOCC2)o1)C(=O)Nc1ccc(O)cc1 | + | 0 | 0 | 0 | - | 0
